High-throughput results from PubChem BioAssay.
Compounds with a hit are over-represented: about 4.9% of the library has one in this group of screens.
STAT1 blocker – STAT1 signaling inhibition; NIH 3T3 STAT1-luciferase reporter, IFN-gamma, luminescence; inhibition, % at 5.5 µM; 200,000 compounds, 0.35% hits; AID 920;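 active means inhibition above a set limit, the mean inhibition across all tested compounds plus 3 SD, cut at about 34% in these data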
STAT3 activator – activators of IL-6 induced STAT3 signaling | 190,000 compounds, 0.91% hits | U3A cells, IL-6 STAT3-luciferase reporter, luminescence; 100% = signal with IL-6 EC80 alone | activation (% of control), % at 5.6 µM | AID 871;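 active means activation above the screen-wide mean of compound activation plus 3 SD, cut at about 130% in these data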
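Material: STAT3-luciferase reporter U3A cells; Probe or stimulus: IL-6 (33 ng/mL); Incubation: compound pre-incubation 1 h before IL-6, then 6 h stimulation at 37 °C; Technique: luminescence from STAT3-driven luciferase reporter; Evaluation: % activation versus median of IL-6-stimulated wells; Controls: IL-6-only high control.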
STAT3 inh – STAT3 signaling inhibition. U3A cells, IL-6 STAT3-luciferase reporter, luminescence; host cell line lacks STAT1. inhibition, % at 5.5 µM. 190,000 compounds, 0.89% hits. AID 862;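 active means inhibition above the mean inhibition across all screened compounds plus 3 SD, cut at about 44% in these data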
FLuc inhib CS – inhibits firefly luciferase, flagging false hits in luciferase inhibition screens. P08659. ATPLite firefly luciferase biochemical luminescence, 10 min. 200,000 compounds, 1.5% hits. inhibition, % at 10 µM;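 active means inhibition above about 50% when tested at 10 µM, limit read from the data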
Target sequence (P08659 whole entry, looked up): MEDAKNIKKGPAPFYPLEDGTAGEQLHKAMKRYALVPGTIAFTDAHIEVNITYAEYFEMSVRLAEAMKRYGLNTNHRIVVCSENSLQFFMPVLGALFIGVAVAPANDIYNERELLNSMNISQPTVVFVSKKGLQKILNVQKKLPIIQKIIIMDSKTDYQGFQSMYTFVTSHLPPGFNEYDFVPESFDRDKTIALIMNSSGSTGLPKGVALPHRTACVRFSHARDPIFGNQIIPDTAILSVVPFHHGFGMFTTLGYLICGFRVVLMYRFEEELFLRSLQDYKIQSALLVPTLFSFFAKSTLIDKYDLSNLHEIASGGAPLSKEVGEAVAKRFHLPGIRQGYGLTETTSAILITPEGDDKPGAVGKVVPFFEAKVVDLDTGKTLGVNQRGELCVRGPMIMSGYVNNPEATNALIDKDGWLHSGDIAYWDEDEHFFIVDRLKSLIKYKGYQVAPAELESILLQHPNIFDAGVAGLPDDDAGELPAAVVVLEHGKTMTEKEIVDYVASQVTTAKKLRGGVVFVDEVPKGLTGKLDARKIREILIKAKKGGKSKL
FLuc act counter – firefly luciferase counter-screen for stimulation assays | P08659 | ATPlite luciferase biochemical, luminescence, 10 min; 0 = ATP-free wells, 1 = DMSO control | activation factor at 10 µM | 200,000 tested, under 10 active | AID 1027;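 active means luciferase activation factor, scaled between plate controls, of at least 2 with compound at 10 µM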
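System: cell-free luciferase reagent; medium: PBS as buffer for the ATP substrate; doses: test compounds dosed from 2 mM stocks in 100% DMSO; incubation: 10 min, room temperature; measured by: luminescence from luciferase reaction; read-out: luciferase activation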
STAT1 act – STAT1 signaling activation | 200,000 compounds, 2.6% hits | activation (% of control), % at 5.5 µM | NIH 3T3 STAT1-luciferase reporter, IFN-gamma, luminescence; 100% = IFN-gamma alone, no compound;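 active means activation above the screen-wide mean activation plus 3 SD, cut at about 130% in these data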
Numbers stand for hits; - = inactive.

SMILES	STAT1 blocker	STAT3 activator	STAT3 inh	FLuc inhib CS	FLuc act counter	STAT1 act
Cc1[nH]n(-c2ccccc2)c(=O)c1C=Nc1cnc2ccccc2c1	-	-	-	-	-	-
COc1ccc2c(=O)c(Oc3ccc(C(=O)O)cc3)c(C(F)(F)F)oc2c1	-	-	-	-	-	-
CC1CCN(CC(=O)Nc2cccc(Cl)c2)CC1	-	-	-	-	-	-
N#C/C(=C\c1ccc(C(=O)O)cc1)c1ccccn1	-	-	-	-	-	-
Cc1ccc(Nc2nc(NCc3ccco3)c3ccccc3n2)cc1	-	-	-	-	-	-
CCC(C)c1ccc(O)c(NC(=O)c2cccnc2)c1 (stereo not drawn)	-	-	-	-	-	-
COc1ccc(OC)c(NC(=O)C(=O)NNC(=O)c2cccs2)c1	-	-	-	-	-	-
Fc1ccc2[nH]c3c(Cl)ncnc3c2c1	-	-	-	-	-	-
CCOC(=O)c1cc2cc3ccccc3cc2[nH]1	-	-	-	-	-	135.6
O=C(c1ccc(CSc2nc3ccncc3[nH]2)cc1)N1CCN(c2cccc(Cl)c2)CC1	-	-	-	-	-	-
CCc1cc2c(N3CCN(c4ccccc4)CC3)ncnc2s1	-	-	46.1	-	-	-
Cc1ccc(C(=O)Cn2cnc3ccccc3c2=O)cc1C	-	-	-	-	-	138
COc1cc(NC(=O)c2cc3nc(C)cc(C)n3n2)c(OC)cc1Cl	-	-	-	-	-	131.9
COc1ccc2oc(=O)cc(C)c2c1	-	-	-	-	-	-
COc1ccc2sc3ccccc3c(=O)c2c1	-	-	-	-	-	131.6
COc1ccc(C(=O)Nc2cc(OC)nc(OC)n2)cc1	-	-	-	76	-	138
COc1nc(-c2ccccc2)ccc1-c1noc(-c2ccco2)n1	-	-	-	-	-	145.4
CCc1ccc(NC(=O)CCc2nc3ccccc3[nH]2)cc1	-	-	-	-	-	-
Cc1nc2ccccc2nc(C)c1=NO	-	-	-	-	-	138.0
CCC(C)N1C(=O)S/C(=C/c2ccc(N3CCOCC3)cc2C)C1=O (stereo not drawn)	-	-	-	-	-	132
Cc1nc(Nc2ccc3c(c2)OCCO3)c2oc3ccccc3c2n1	-	-	-	-	-	-
O=C(NC(=S)Nc1ccc2c(c1)OCCO2)c1ccc(F)cc1Cl	-	-	-	-	-	131
O=c1c2ccccc2nnn1COc1cccc2ccccc12	-	-	-	-	-	130
C=CCNC(=O)c1c(Br)cnn1-c1ccc(C)cc1	-	-	-	-	-	147
O=S1(=O)C=C(SCc2ccc(F)cc2)Nc2ccccc21	-	-	-	-	-	-
SMILES	STAT1 blocker	STAT3 activator	STAT3 inh	FLuc inhib CS	FLuc act counter	STAT1 act
Cc1ccc(-n2cc(CNCCc3ncc(C)[nH]3)c(-c3ccc(F)cc3)n2)cc1	-	-	-	-	-	-
O=C1/C(=C\c2cccnc2)Sc2ccccc21	-	-	-	60.5	-	-
CCOc1ccc(NC(=O)CSc2ccccc2N)cc1	-	-	-	-	-	-
Cc1ccc(-c2nnc(N3CCN(C(=O)c4ccco4)CC3)c3ccccc23)cc1	-	-	-	-	-	-
CCOc1ccc(NC(=O)Nc2cccs2)cc1	-	-	-	83	-	-
CC(=O)Nc1ccc(N/C=C/C(=O)c2ccco2)cc1	-	-	-	-	-	141.2
CCOC(=O)N1CCC(NC(=O)c2cc(C(=O)Nc3ccc(S(=O)(=O)N4CCCCC4)cc3)ccc2CO)CC1	-	-	-	-	-	-
CC(C)(C)c1ccc(C(=O)Nc2ccc(CC(=O)O)cc2)o1	53.8	-	82.8	51.3	-	-
C/C(=N\NC(=O)c1nn(C)c(C)c1Br)c1cccc(NC(=O)c2ccoc2C)c1	-	-	-	-	-	150
CCN(CC(=O)Nc1cccc(C(C)=O)c1)S(=O)(=O)c1ccccc1	-	-	-	-	-	-
CCOC(=O)c1cnc2ccccc2c1Nc1cccc(C(=O)O)c1	-	-	-	86.1	-	-
Clc1ccc(CSc2nc3ccncc3[nH]2)cc1	52.0	-	81.4	97.3	-	-
